pIC50: −log10 of the molar value. Blank lines part the entries; values can stand above or below the compound they belong to. The source made the active and inactive calls. No cut-off for these calls is given here.
Legend:
[1] = molecular target: T1, ABCG2 (Homo sapiens, UniProt Q9UNQ0); experiment: Inhibition of ABCG2 (unknown origin) expressed in HEK293 cells assessed as reduction in mitoxantrone efflux at 10 uM after 30 mins by FACS method; assay type: cell-based; details: HEK293 cells expressing ABCG2, probe mitoxantrone
T1 sequence (Q9UNQ0 whole entry): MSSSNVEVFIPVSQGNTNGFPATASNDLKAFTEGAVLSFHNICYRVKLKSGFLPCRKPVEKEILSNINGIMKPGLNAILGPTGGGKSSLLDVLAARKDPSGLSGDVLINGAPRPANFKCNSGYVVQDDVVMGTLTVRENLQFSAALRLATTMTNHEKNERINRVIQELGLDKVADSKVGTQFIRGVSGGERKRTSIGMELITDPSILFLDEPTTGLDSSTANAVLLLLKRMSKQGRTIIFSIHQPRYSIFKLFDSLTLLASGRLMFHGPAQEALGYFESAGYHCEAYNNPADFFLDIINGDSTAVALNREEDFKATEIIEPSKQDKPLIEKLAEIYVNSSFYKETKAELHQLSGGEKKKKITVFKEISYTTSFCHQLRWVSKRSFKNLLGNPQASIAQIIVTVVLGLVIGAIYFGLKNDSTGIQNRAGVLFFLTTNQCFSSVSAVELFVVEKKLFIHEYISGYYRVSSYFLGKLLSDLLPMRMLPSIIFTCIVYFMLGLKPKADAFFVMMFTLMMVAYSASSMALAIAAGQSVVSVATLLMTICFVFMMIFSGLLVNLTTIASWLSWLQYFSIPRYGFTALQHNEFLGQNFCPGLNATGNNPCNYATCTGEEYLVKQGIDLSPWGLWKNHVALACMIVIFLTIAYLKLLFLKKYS
Method in brief: (§1)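 HEK293 cells stably transfected with ABCG2 (kept in 0.75 mg/mL G418) were seeded at 1.0 × 10^5/well and grown 72 h. They were then exposed to 5 μM mitoxantrone for 30 min at 37 °C with or without compound, washed and trypsinized. Intracellular fluorescence was read by flow cytometry (FL4, ≥10,000 events).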

[2] = molecular target: T2, Broad substrate specificity ATP-binding cassette transporter ABCG2 (Homo sapiens, UniProt Q9UNQ0); experiment: Inhibition of ABCG2 (unknown origin) expressed in HEK293 cells assessed as reduction in mitoxantrone efflux after 30 mins by FACS method; assay type: cell-based; method in brief: as §1
T2 sequence (Q9UNQ0 whole entry): T1 sequence (Q9UNQ0 whole entry)

[3] = molecular target: Casein kinase II (Homo sapiens, UniProt P19784+P67870+P68400); experiment: Inhibition of human recombinant CK2a1/CK2b holoenzyme expressed in Escherichia coli BL21(DE3) pre-incubated for 10 mins before substrate addition by capillary electrophoresis based assay
Casein kinase II, sequence (P67870 whole entry): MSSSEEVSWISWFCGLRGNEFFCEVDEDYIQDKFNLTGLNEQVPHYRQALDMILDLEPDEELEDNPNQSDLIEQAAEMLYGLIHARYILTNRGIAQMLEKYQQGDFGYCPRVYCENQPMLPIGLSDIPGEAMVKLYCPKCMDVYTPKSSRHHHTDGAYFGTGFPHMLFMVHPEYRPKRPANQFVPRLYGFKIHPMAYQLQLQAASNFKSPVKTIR
Casein kinase II, sequence (P68400 whole entry): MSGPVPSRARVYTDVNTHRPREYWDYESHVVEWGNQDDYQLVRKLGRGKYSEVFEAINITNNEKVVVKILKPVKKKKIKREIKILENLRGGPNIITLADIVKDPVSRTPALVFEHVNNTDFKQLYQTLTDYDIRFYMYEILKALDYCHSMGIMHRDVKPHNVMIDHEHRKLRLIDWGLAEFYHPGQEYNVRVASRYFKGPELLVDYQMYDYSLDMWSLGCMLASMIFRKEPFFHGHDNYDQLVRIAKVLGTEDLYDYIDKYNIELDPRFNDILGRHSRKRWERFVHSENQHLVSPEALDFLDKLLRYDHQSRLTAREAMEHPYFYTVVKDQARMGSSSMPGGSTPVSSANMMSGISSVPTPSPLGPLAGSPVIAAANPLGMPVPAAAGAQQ
Casein kinase II, sequence (P19784 whole entry): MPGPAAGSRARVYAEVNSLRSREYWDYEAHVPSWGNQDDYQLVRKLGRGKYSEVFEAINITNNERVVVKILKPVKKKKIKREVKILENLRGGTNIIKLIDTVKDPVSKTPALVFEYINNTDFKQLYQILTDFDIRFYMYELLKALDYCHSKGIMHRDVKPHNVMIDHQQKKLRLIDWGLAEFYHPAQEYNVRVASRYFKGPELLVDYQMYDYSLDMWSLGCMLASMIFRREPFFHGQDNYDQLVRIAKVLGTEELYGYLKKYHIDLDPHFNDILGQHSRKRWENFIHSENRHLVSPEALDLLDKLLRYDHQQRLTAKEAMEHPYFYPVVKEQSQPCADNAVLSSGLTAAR

[4] = system: ABCG2; experiment: Selectivity index, ratio of IC50 for intrinsic cytotoxicity against HEK293 cells to IC50 for ABCG2 (unknown origin) expressed in HEK293 cells; assay type: toxicity, cell-based; details: human, HEK293 cells expressing ABCG2, read-out: Selectivity Index
[5] = system: HEK293; experiment: Selectivity index, ratio of IC50 for human recombinant CK2a1/CK2b holoenzyme expressed in Escherichia coli BL21(DE3) to IC50 for ABCG2 (unknown origin) expressed in HEK293 cells
[6] = Intrinsic cytotoxicity against HEK293 cells assessed as reduction in cell viability after 72 hrs by MTT assay; assay type: cell-based; details: human, read-out: IG50
Method in brief: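 Wild-type HEK293 cells were seeded at 1 × 10^4/well, incubated overnight, then treated with compound (0–250 μM) for 72 h. MTT at 0.5 mg/mL was added for 4 h at 37 °C. Formazan was dissolved in DMSO/ethanol 1:1, and absorbance was read at 570 nm minus 690 nm to give IG50.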

[7] = system: MCF7; experiment: Inhibition of cell proliferation of human MCF7 cells assessed as DNA synthesis at 20 uM after 48 hrs by EdU-click assay; assay type: functional; parameters: scale not given: the % may be the effect or the level left
Method in brief: (§2)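 MCF-7 cells were grown in RPMI 1640 GlutaMax plus 10% FCS, seeded 5.0 × 10^4/well and incubated overnight. They were then exposed to inhibitor at 20 or 100 μM for 24 or 48 h (37 °C, 5% CO2), with 1% DMSO as control. EdU was incorporated and click-coupled to TAMRA azide, with Hoechst counterstain. Microscope counts gave TAMRA-positive nuclei as a percentage of total nuclei. Values are the mean (±SD) of four assays.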

[8] = system: MCF7; experiment: Inhibition of cell proliferation of human MCF7 cells assessed as DNA synthesis at 20 uM after 24 hrs by EdU-click assay; assay type: functional; parameters: scale not given: the % may be the effect or the level left; method in brief: as §2
[9] = system: MCF7; experiment: Inhibition of cell proliferation of human MCF7 cells assessed as DNA synthesis at 100 uM after 24 hrs by EdU-click assay; assay type: functional, cell-based; method in brief: as §2
[10] = system: MCF7; experiment: Induction of cell death in human MCF7 cells assessed as viable cell level at 20 to 100 uM after 24 hrs by Hoechst 33258 staining based fluorescence assay; assay type: functional
Method in brief: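 MCF-7 cells grown in RPMI 1640 GlutaMax with 10% fetal calf serum, seeded at 5.0 × 10^4 cells/well and left overnight. Medium then replaced with fresh medium holding inhibitor at 20 or 100 μM, with 1% DMSO as control, for 24 h at 37 °C, 5% CO2. Nuclei stained with Hoechst 33258 (3 μg/mL in methanol, 30 min, room temperature, dark). Total cells counted and nuclear morphology examined by fluorescence microscopy.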

[11] = system: MCF7; experiment: Induction of apoptosis in human MCF7 cells assessed as reduction in nuclear size at 20 to 100 uM after 24 hrs by Hoechst 33258 staining based fluorescence assay; assay type: functional, cell-based
Method in brief: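 MCF-7 cells grown in RPMI 1640 GlutaMax with 10% fetal calf serum, seeded 5.0 × 10^4 cells/well and incubated overnight. Medium then replaced with medium containing compound at 20 or 100 μM; 1% DMSO as control. Incubation 24 h at 37 °C, 5% CO2. Nuclei stained with Hoechst 33258 (3 μg/mL in methanol), 30 min at room temperature in the dark. Nuclear morphology examined by fluorescence microscopy.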

[12] = system: MCF7; experiment: Induction of apoptosis in human MCF7 cells assessed as chromatin condensation at 20 to 100 uM after 24 hrs by Hoechst 33258 staining based fluorescence assay; assay type: functional, cell-based; details: in the assay text read “100 uM” for “20 to 100 uM”
Method in brief: (§3)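 MCF-7 cells in RPMI 1640 GlutaMax with 10% FCS, seeded 5.0 × 10^4 per well and left overnight. Medium was replaced with inhibitor at 20 or 100 μM, with 1% DMSO as control, for 24 h at 37 °C, 5% CO2. Nuclei were stained with Hoechst 33258 (3 μg/mL in methanol) for 30 min at room temperature in the dark and examined by fluorescence microscopy (DAPI filter) for nuclear morphology.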

[13] = system: MCF7; experiment: Induction of cell damage in human MCF7 cells at 20 to 100 uM after 24 hrs by Hoechst 33258 staining based fluorescence assay; assay type: functional; method in brief: as §3

SMILES: CC(C)=CCOc1cccc2c1C(=O)c1c3c(n(C(C)C)c1-2)CCCC3=O
inhibition at 0.5 h, 10 µM [1]: 74% | pIC50 [2]: 5.52

pIC50 [3]: 4.96
SMILES: CC(C)n1c2c(c3c1-c1ccccc1C3=O)C(=O)C(Cc1ccccc1)(Cc1ccccc1)CC2
inhibition at 0.5 h, 10 µM [1]: 90% | pIC50 [2]: 6.21 | selectivity ratio [4]: 10 | Ratio IC50 [5]: 18 | CC50 at 72 h [6]: 6 µM

SMILES: CC1CC(=O)c2c3c(n(CCc4ccccc4)c2C1)-c1ccccc1C3=O (stereo unspecified)
inhibition at 0.5 h, 10 µM [1]: 100% | pIC50 [2]: 6.64 | Ratio IC50 [5]: 11 | CC50 at 72 h [6]: > 100 µM

pIC50 [3]: 5.85
SMILES: COc1ccccc1CCn1c2c(c3c1-c1ccccc1C3=O)C(=O)CCC2
inhibition at 0.5 h, 10 µM [1]: 106% | pIC50 [2]: 6.68 | selectivity ratio [4]: 130 | Ratio IC50 [5]: 7 | CC50 at 72 h [6]: 27.2 µM

pIC50 [3]: 4.26
SMILES: O=C1CC(c2ccccc2)Cc2c1c1c(n2Cc2ccccc2)-c2ccccc2C1=O (stereo unspecified)
inhibition at 0.5 h, 10 µM [1]: 68% | pIC50 [2]: 6.02 | selectivity ratio [4]: 18 | CC50 at 72 h [6]: 16.9 µM

SMILES: O=C1c2c(O)ccc(O)c2C(=O)c2c(NCCNCCO)ccc(NCCNCCO)c21 [MITOXANTRONE]
CC50 at 72 h [6]: 0.009 µM

pIC50 [3]: 4.46
SMILES: CC1CC(=O)c2c3c(n(Cc4ccccc4)c2C1)-c1ccccc1C3=O (stereo unspecified)
inhibition at 0.5 h, 10 µM [1]: 33% | pIC50 [2]: 4.82 | Ratio IC50 [5]: 2

pIC50 [3]: 5.29
SMILES: COc1cccc(CCn2c3c(c4c2-c2ccccc2C4=O)C(=O)CCC3)c1
inhibition at 0.5 h, 10 µM [1]: 78% | pIC50 [2]: 6.51 | selectivity ratio [4]: 41 | Ratio IC50 [5]: 16 | CC50 at 72 h [6]: 12.7 µM

pIC50 [3]: 5.15
SMILES: O=C1CCCc2c1c1c(n2CCc2ccccc2)-c2ccccc2C1=O
inhibition at 0.5 h, 10 µM [1]: 100% | pIC50 [2]: 6.37 | selectivity ratio [4]: 71 | Ratio IC50 [5]: 16 | CC50 at 72 h [6]: 30.7 µM

SMILES: CC1CCc2c(c3c(n2C(C)C)-c2ccccc2C3=O)C1=O (stereo unspecified)
inhibition at 0.5 h, 10 µM [1]: 40% | pIC50 [2]: 4.70

SMILES: COc1ccc2[nH]cc(CCNC(=O)c3cc(=O)c4c(OCc5ccc(Br)cc5)cccc4o3)c2c1
inhibition at 0.5 h, 10 µM [1]: 98% | pIC50 [2]: 6.89 | CC50 at 72 h [6]: 96 µM

SMILES: COc1ccc(CCn2c3c(c4c2-c2ccccc2C4=O)C(=O)CCC3)cc1
inhibition at 0.5 h, 10 µM [1]: 131% | pIC50 [2]: 6.15 | Ratio IC50 [5]: 6 | CC50 at 72 h [6]: 68.5 µM

SMILES: CCc1c2c(nc3ccc(O)cc13)-c1cc3c(c(=O)n1C2)COC(=O)[C@]3(O)CC [7-ETHYL-10-HYDROXYCAMPTOTHECIN]
CC50 at 72 h [6]: 0.005 µM

SMILES: COc1ccc2c3c([nH]c2c1)[C@H](CC(C)C)N1C(=O)[C@H](CCC(=O)OC(C)(C)C)NC(=O)[C@@H]1C3
CC50 at 72 h [6]: 32 µM

SMILES: CC(C)=CCOc1cccc2c1-c1c(c3c(n1C(C)C)CCCC3=O)C2=O
Activity [7]: 1.3% | Activity [8]: 14% | inhibition [9]: Active | inhibition at 0.5 h, 10 µM [1]: 60% | pIC50 [2]: 5.80 | Activity [10]: 10% | Activity [11]: Active | Activity [12]: Active | CC50 at 72 h [6]: 31 µM | Activity [13]: Active

pIC50 [3]: 4.82
SMILES: O=C1CC(c2ccccc2)Cc2c1c1c(n2CCc2ccccc2)-c2ccccc2C1=O (stereo unspecified)
inhibition at 0.5 h, 10 µM [1]: 83% | pIC50 [2]: 6.31 | selectivity ratio [4]: 41 | Ratio IC50 [5]: 30 | CC50 at 72 h [6]: 20.1 µM

pIC50 [3]: 4.82
SMILES: O=C1CCCc2c1c1c(n2Cc2ccccc2)-c2ccccc2C1=O
inhibition at 0.5 h, 10 µM [1]: 18% | pIC50 [2]: 4.52 | Ratio IC50 [5]: 0.5

SMILES: CC(C)n1c2c(c3c1-c1ccccc1C3=O)C(=O)CCC2
inhibition at 0.5 h, 10 µM [1]: 15% | pIC50 [2]: 4.46

pIC50 [3]: 5.22
SMILES: O=C1CCCc2c1c1c(n2CCCc2ccccc2)-c2ccccc2C1=O
inhibition at 0.5 h, 10 µM [1]: 83% | pIC50 [2]: 6.10 | selectivity ratio [4]: > 127 | Ratio IC50 [5]: 8 | CC50 at 72 h [6]: > 100 µM

SMILES: CC1CC(=O)c2c3c(n(C(C)C)c2C1)-c1ccccc1C3=O (stereo unspecified)
inhibition at 0.5 h, 10 µM [1]: 65% | pIC50 [2]: 5.39
